Values after ≈ are worked out from the molar mass of the structure shown. Active and inactive are the calls of the source. No cut-off for these calls is given here.
Tests used:
[1] = Solubility of the compound in PBS at pH 6.5 at 50 uM after overnight incubation by LC-MS/MS method; format: physicochemical
Procedure, shortened: (§1)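 Solubility measured at pH 7.4, 6.5 and 2.0.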

HepG2 = assay: Cytotoxicity against human HepG2 cells after 48 hrs by Alamar Blue-based assay; format: cell-based; settings: HepG2, 48 h
Procedure, shortened: (§2)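 Cytotoxicity tested against human lymphoblasts CRL-8155 and hepatocytes HepG2. Highest concentration tested was 50 µM.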

Trypanosoma cruzi [2] = assay: Antitrypanosomal activity against Trypanosoma cruzi Tulahuen amastigotes infected in mouse 3T3 cells after 6 days by beta galactosidase reporter asay; format: functional, cell-based; settings: NIH3T3, 144 h
Liver = assay: Stability of the compound in mouse liver microsomes assessed as compound remaining by LC-MS/MS method; format: ADME, microsome
Procedure, shortened: (§3)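 Incubation with mouse liver microsomes, run in duplicate. Testosterone and dextromethorphan included as controls in each assay.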

[3] = test system: Trypanosoma brucei brucei; assay: Antitrypanosomal activity against Trypanosoma brucei brucei BF427 after 48 hrs by Alamar Blue-based assay; format: functional; settings: BF427, 48 h
[4] = Fraction unbound in Swiss Webster mouse plasma at 2 uM by LC-MS/MS analysis; format: ADME, cell-free
Procedure, shortened: (§4)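 Plasma protein binding measured in 100% mouse plasma, giving % recovery and % fraction unbound. Propranolol control included in every experiment.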

[5] = Solubility of the compound in PBS at pH 7.4 at 50 uM after overnight incubation by LC-MS/MS method; format: physicochemical; procedure, shortened: as §1
[6] = Cytotoxicity against human CRL8155 cells after 48 hrs by Alamar Blue-based assay; format: cell-based; settings: CRL8155, 48 h; procedure, shortened: as §2
[7] = Protein binding in Swiss Webster mouse plasma assessed as drug recovery at 2 uM by LC-MS/MS analysis; format: ADME, cell-free; settings: read-out: Drug recovery; procedure, shortened: as §4
[8] = Solubility of the compound in HCl at pH 2.0 at 50 uM after overnight incubation by LC-MS/MS method; format: physicochemical; procedure, shortened: as §1
[9] = Half life in mouse liver microsomes by LC-MS/MS method; format: ADME, microsome; procedure, shortened: as §3
Mus musculus = assay: Toxicity in BALB/c mouse infected with bioluminescent PpyRE9h expressing Trypanosoma cruzi Tulahuen […] at 50 mg/kg, po twice daily for 5 days measured after 6 weeks; format: organism-based; settings: in vivo, 1008 h
Procedure, shortened: (§5)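 Balb/c mice infected SC on day 0 with 2x10^4 T. cruzi Tulahuen trypomastigotes expressing red-shifted luciferase (PpyRE9h). Oral dosing at 50 mg/kg twice daily on days 7-11 post-infection. D-luciferin (120 mg/kg) injected SC, mice anesthetized and imaged by IVIS 10-15 min later, at time points out to 42 days. Mice observed for toxicity.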

[10] = AUC in Swiss Webster mouse at 50 mg/kg, po by LC-MS/MS analysis; format: ADME, organism-based; settings: in vivo
Procedure, shortened: (§6)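 Oral single dose of 50 mg/kg to mice (n=3). Blood sampled at time points up to 24 h. Cmax and AUC reported as average ± SEM.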

[11] = Plasma concentration in BALB/c mouse subcutaneously infected with bioluminescent PpyRE9h expressing Trypanosoma cruzi Tulahuen […] at 50 mg/kg, po twice daily measured 1 hr post seventh dose; format: ADME, organism-based
Procedure, shortened: (§7)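 Infected Balb/c mice on the twice-daily 50 mg/kg oral regimen. Tail blood collected at the 7th dose, immediately before and 1 h and 6 h after administration (n=3).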

[12] = Plasma concentration in BALB/c mouse subcutaneously infected with bioluminescent PpyRE9h expressing Trypanosoma cruzi Tulahuen […] at 50 mg/kg, po twice daily measured immediately before seventh dose
[13] = Plasma concentration in Swiss Webster mouse at 5 mg/kg, ip after 1 hr by LC-MS/MS analysis; format: ADME, organism-based
Procedure, shortened: (§8)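 Mice in groups of three got a single 5 mg/kg ip dose. Animals were sacrificed 1 h postdose, and brain and plasma were collected for analysis. Brain:plasma ratio was calculated from the mean concentrations.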

[14] = Plasma concentration in BALB/c mouse subcutaneously infected with bioluminescent PpyRE9h expressing Trypanosoma cruzi Tulahuen tryptomastigotes at 50 mg/kg, po twice daily measured 6 hrs post seventh dose; format: ADME, organism-based; procedure, shortened: as §7
[15] = Drug level in Swiss Webster mouse brain at 5 mg/kg, ip after 1 hr by LC-MS/MS analysis; format: ADME, organism-based; settings: read-out: Drug uptake; procedure, shortened: as §8
Trypanosoma cruzi [16] = assay: Antitrypanosomal activity against bioluminescent PpyRE9h expressing Trypanosoma cruzi Tulahuen […] infected subcutaneously in BALB/c mouse assessed as suppression of Trypanosoma cruzi infection at 50 mg/kg, po twice daily for 5 days measured after 6 weeks by IVIS imaging analysis; format: functional, organism-based; procedure, shortened: as §5
[17] = Ratio of drug level in Swiss Webster mouse brain to plasma at 5 mg/kg, ip measured after 1 hr by LC-MS/MS analysis; format: ADME, organism-based; settings: read-out: BPR; procedure, shortened: as §8
[18] = Cmax in Swiss Webster mouse at 50 mg/kg, po by LC-MS/MS analysis; format: ADME, organism-based; design: dose 50 mg/kg, route oral; settings: in vivo; procedure, shortened: as §6
Trypanosoma cruzi [19] = assay: Antitrypanosomal activity against bioluminescent PpyRE9h expressing Trypanosoma cruzi Tulahuen […] infected subcutaneously in BALB/c mouse assessed as suppression of Trypanosoma cruzi infection at 100 mg/kg, po qd administered for 5 days measured after 6 weeks by IVIS imaging analysis; format: functional, organism-based
[20] = Selectivity ratio of EC50 for Trypanosoma cruzi Tulahuen amastigotes to EC50 for Trypanosoma brucei brucei BF427; format: functional

Structure (SMILES)	EC50 (HepG2) [nM]	EC50 (Trypanosoma cruzi [2]) [nM]	EC90 (Trypanosoma cruzi [2]) [nM]	EC50 [3] [nM]	EC90 [3] [nM]	EC50 [6] [nM]	also measured
O=C(Nc1ccn2cc(-c3cccc(F)c3F)nc2c1)N1CC[C@H](F)C1	> 50000	940	1360	180	920	> 50000	solubility at 50 µM [1]: 6.8 µM (≈ 2.45 µg/mL); Stability (Liver): 86.3%; fraction unbound at 2 µM [4]: 0.026; solubility at 50 µM [5]: 6.4 µM (≈ 2.31 µg/mL); recovery at 2 µM [7]: 68.4%; solubility at 50 µM [8]: 53.1 µM (≈ 19.1 µg/mL); half-life [9]: > 1 h
O=C(Nc1cc2nc(-c3ccc(F)c(F)c3)cn2cn1)N1CC[C@H](F)C1	> 50000	90	150	20	50	> 50000	solubility at 50 µM [1]: 2.4 µM (≈ 0.867 µg/mL); Activity (Mus musculus): Non-Toxic; Stability (Liver): 96%; AUC [10]: 59.8 µM·h; concentration at 1 h [11]: 9 µM; concentration at 0 hr [12]: 4.8 µM; concentration at 1 h [13]: 1.31 µM; concentration at 6 h [14]: 5.8 µM; concentration at 1 h [15]: 1.12 µM; fraction unbound at 2 µM [4]: 0.099; solubility at 50 µM [5]: 2.1 µM (≈ 0.759 µg/mL); Activity (Trypanosoma cruzi [16]): Active; Kp at 1 h [17]: 0.856; recovery at 2 µM [7]: 56.1%; solubility at 50 µM [8]: 1.6 µM (≈ 0.578 µg/mL); half-life [9]: > 1 h; Cmax [18]: 5.7 µM
N=C(N)c1ccc(OCCCCCOc2ccc(C(=N)N)cc2)cc1 [PENTAMIDINE]				2.16	6.13		
CCN(CC)CCCC(C)Nc1c2ccc(Cl)cc2nc2ccc(OC)cc12 (centres undefined) [QUINACRINE]						4230	
Cn1nc(C(C)(C)C)cc1C(=O)Nc1cc2nc(-c3ccc(F)c(F)c3)cn2cn1	> 50000	170	640	6990	> 20000	14500	solubility at 50 µM [1]: 7.6 µM (≈ 3.12 µg/mL); Stability (Liver): 47.1%; fraction unbound at 2 µM [4]: 0.007; solubility at 50 µM [5]: 2.7 µM (≈ 1.11 µg/mL); recovery at 2 µM [7]: 73.3%; solubility at 50 µM [8]: 1.3 µM (≈ 0.534 µg/mL); half-life [9]: 1 h
O=C(Nc1ccn2cc(-c3ccccc3)nc2c1)N1CCCC1	> 50000	4460	6440	2230	3270	36000	
O=C(Nc1ccn2cc(-c3nccs3)nc2c1)N1CC[C@H](F)C1	> 50000	> 20000	> 20000	> 20000	> 20000	> 50000	
O=C(Nc1ccn2cc(-c3ccc(F)c(F)c3)nc2n1)N1CC[C@H](F)C1	> 50000	2530	> 20000	> 20000	> 20000	> 50000	solubility at 50 µM [1]: 42 µM (≈ 15.2 µg/mL); fraction unbound at 2 µM [4]: 0.081; recovery at 2 µM [7]: 49%
O=C(Cn1ccnc1[N+](=O)[O-])NCc1ccccc1 [BENZNIDAZOLE]		690	1360				Activity (Trypanosoma cruzi [19]): Active
O=C(Nc1ccn2cc(-c3cccs3)nc2c1)N1CC[C@H](F)C1	> 50000	2680	3920	1000	2670	> 50000	
COc1ccc2c(c1)[C@]13CCCC[C@@H]1[C@H](C2)N(C)CC3 [DEXTROMETHORPHAN]							half-life [9]: 0.0185 h
CC(C)NCC(O)COc1cccc2ccccc12 (centres undefined) [PROPRANOLOL]							fraction unbound at 2 µM [4]: 0.114; recovery at 2 µM [7]: 75.7%
Cc1noc(C)c1C(=O)Nc1ccn2cc(-c3ccc(F)c(F)c3)nc2c1	> 50000	9060	> 20000	> 20000	> 20000	> 50000	
O=C(Nc1ccc2nc(-c3ccc(F)c(F)c3)cn2c1)N1CC[C@H](F)C1	> 50000	9940	> 20000	> 20000	> 20000	> 50000	
Cn1nc(C(C)(C)C)cc1C(=O)Nc1ccn2cc(-c3ccc(F)c(F)c3)nc2c1	> 50000	570	1520	710	> 20000	> 50000	
O=C(Nc1ccn2cc(-c3cccc(F)c3F)nc2c1)N1CCCC1	> 50000	1020	1610	580	2760	> 50000	
O=C(Nc1ccn2cc(-c3ccc(F)c(F)c3)nc2c1)N1CCCCC1	> 50000	2840	4400	1200	1750	47400	
O=C(Nc1ccn2cc(-c3ccc(F)c(F)c3)nc2c1)N1CCCC1	> 50000	2240	2570	320	730	> 50000	Ratio EC50 [20]: 7
O=C(Nc1ccn2cc(-c3ccccc3)nc2c1)N1CCCCC1	> 50000	2750	12300	2510	4200	> 50000	
O=C(Nc1ccn2cc(-c3ccc(F)c(F)c3)nc2c1)N1CC[C@H](F)C1	> 50000	390	600	160	310	35300	solubility at 50 µM [1]: 49.9 µM (≈ 18 µg/mL); Stability (Liver): 100%; concentration at 1 h [13]: 4.84 µM; concentration at 1 h [15]: 0.55 µM; fraction unbound at 2 µM [4]: 0.04; solubility at 50 µM [5]: 32.8 µM (≈ 11.8 µg/mL); Kp at 1 h [17]: 0.114; recovery at 2 µM [7]: 64.5%; solubility at 50 µM [8]: 45.9 µM (≈ 16.5 µg/mL); half-life [9]: > 1 h
C[C@]12CC[C@H]3[C@@H](CCC4=CC(=O)CC[C@@]43C)[C@@H]1CC[C@@H]2O [TESTOSTERONE]							half-life [9]: 0.0947 h
O=C(Nc1ccn2cc(-c3ccccc3)nc2c1)N1CC[C@H](F)C1	> 50000	1080	1730	620	770	44600	
O=C(Nc1ccn2cc(-c3cccc(F)c3)nc2c1)N1CCCCC1	> 50000	3100	4530	970	1480	> 50000	
O=C(Nc1ccn2cc(-c3ccc(F)c(F)c3)nc2c1)c1cccnc1Cl	> 50000	7340	> 20000	> 20000	> 20000	> 50000	
O=C(Nc1ccn2cc(-c3cccc(F)c3)nc2c1)N1CC[C@H](F)C1	> 50000	710	880	160	820	29700	solubility at 50 µM [1]: 43.8 µM (≈ 15 µg/mL); Stability (Liver): 84.5%; fraction unbound at 2 µM [4]: 0.03; solubility at 50 µM [5]: 49.7 µM (≈ 17 µg/mL); recovery at 2 µM [7]: 68.5%; solubility at 50 µM [8]: 52 µM (≈ 17.8 µg/mL); half-life [9]: > 1 h
O=C(Nc1ccn2cc(-c3cccc(F)c3)nc2c1)N1CCCC1	> 50000	2950	6010	730	880	> 50000	
O=C(Nc1ccn2cc(-c3cccc(F)c3F)nc2c1)N1CCCCC1	> 50000	1000	1580	720	870	> 50000	
O=C(Nc1ccn2cc(-c3ccc(F)c(F)c3)nc2c1)c1cccnc1	> 50000	6270	> 20000	6300	> 20000	> 50000	
